ChEMBL document CHEMBL3045729, “Anti-tobacco mosaic virus (TMV) triterpenoid saponins from the leaves of Ilex oblonga” (J Agric Food Chem, 2007)
≈ marks a conversion by molar mass, not a printed value.

What was measured:
Tobacco mosaic virus [1] = assay: Antiviral activity against Tobacco mosaic virus (TMV) inoculated in Nicotiana tabacum cv. K326 leaves assessed as inhibition of virus multiplication at 0.2 mg/ml at 25 degC measured after 48 hr by indirect ELISA/leaf-disk method; format: functional
Outline: (§1)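 N. tabacum cv. K326 leaves mechanically inoculated with TMV at 10 µg/mL. After 7 h, 10-mm disks were floated on compound solutions (DMSO, diluted with water) for 48 h at 25 ± 1 °C. Solvent-only and healthy-leaf disks were controls; six repetitions. Ground disks were assayed by indirect ELISA (OD405) against an in-plate TMV standard curve. Inhibition was calculated relative to the solvent control.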

Tobacco mosaic virus [2] = assay: Antiviral activity against Tobacco mosaic virus (TMV) inoculated in Nicotiana tabacum cv. K326 leaves assessed as inhibition of virus multiplication at 0.1 mg/ml at 25 degC measured after 48 hr by indirect ELISA/leaf-disk method; format: functional; outline: as §1
Tobacco mosaic virus [3] = assay: Antiviral activity against Tobacco mosaic virus (TMV) inoculated in Nicotiana tabacum cv. K326 leaves assessed as inhibition of virus multiplication at 0.4 mg/ml at 25 degC measured after 48 hr by indirect ELISA/leaf-disk method; format: functional; outline: as §1
Tobacco mosaic virus [4] = assay: Antiviral activity against Tobacco mosaic virus (TMV) inoculated in Nicotiana tabacum cv. K326 leaves assessed as inhibition of virus multiplication at 25 degC measured after 48 hr by indirect ELISA/leaf-disk method; format: functional, organism-based; outline: as §1
Tobacco mosaic virus [5] = assay: Antiviral activity against Tobacco mosaic virus (TMV) inoculated in Nicotiana tabacum cv. K326 leaves assessed as inhibition of virus multiplication at 0.05 mg/ml at 25 degC measured after 48 hr by indirect ELISA/leaf-disk method; format: functional; outline: as §1
Tobacco mosaic virus [6] = assay: Antiviral activity against Tobacco mosaic virus (TMV) inoculated in Nicotiana tabacum cv. K326 leaves assessed as inhibition of virus multiplication at 0.025 mg/ml at 25 degC measured after 48 hr by indirect ELISA/leaf-disk method; format: functional; outline: as §1

| Compound | inhibition at 200 µg/mL (Tobacco mosaic virus [1]) | inhibition at 100 µg/mL (Tobacco mosaic virus [2]) | inhibition at 400 µg/mL (Tobacco mosaic virus [3]) | EC50 (Tobacco mosaic virus [4]) | inhibition at 50 µg/mL (Tobacco mosaic virus [5]) | inhibition at 25 µg/mL (Tobacco mosaic virus [6]) |
| --- | --- | --- | --- | --- | --- | --- |
| C[C@@H]1CC[C@]2(C(=O)O[C@@H]3O[C@H](CO)[C@@H](O)[C@H](O)[C@H]3O)CC[C@]3(C)C(=CC[C@@H]4[C@@]5(C)CC[C@H](O[C@@H]6OC[C@@H](O)[C@H](O)[C@H]6O)[C@@](C)(CO)[C@@H]5CC[C@]43C)[C@@H]2[C@]1(C)O [OBLONGANOSIDE I] | 31.7% |  |  |  |  |  |
| C[C@@H]1CC[C@]2(C(=O)O[C@@H]3O[C@H](CO)[C@@H](O)[C@H](O)[C@H]3O)CC[C@]3(C)C(=CC[C@@H]4[C@@]5(C)CC[C@H](O)C(C)(C)[C@@H]5CC[C@]43C)[C@@H]2[C@]1(C)O | 27% |  |  |  |  |  |
| CC1(C)[C@@H](O[C@@H]2OC[C@@H](O)[C@H](O)[C@H]2O)CC[C@]2(C)[C@H]3CC=C4[C@@H]5C[C@](C)(CO)CC[C@]5(C(=O)O[C@@H]5O[C@H](CO)[C@@H](O)[C@H](O)[C@H]5O)CC[C@@]4(C)[C@]3(C)CC[C@@H]12 [OBLONGANOSIDE L] | 46.9% |  |  |  |  |  |
| C[C@@H]1CC[C@]2(C(=O)O[C@@H]3O[C@H](CO)[C@@H](O)[C@H](O)[C@H]3O)CC[C@]3(C)C(=CC[C@@H]4[C@@]5(C)CC[C@H](O[C@@H]6OC[C@@H](O)[C@H](O)[C@H]6O)C(C)(C)[C@@H]5CC[C@]43C)[C@@H]2[C@]1(C)O [OBLONGANOSIDE H] | 37.4% |  |  |  |  |  |
| C[C@@H]1CC[C@]2(C(=O)O[C@@H]3O[C@H](CO)[C@@H](O)[C@H](O)[C@H]3O)CC[C@]3(C)C(=CC[C@@H]4[C@@]5(C)CC[C@@H]6O[C@H](CO)OC[C@@]6(C)[C@@H]5CC[C@]43C)[C@@H]2[C@]1(C)O [OBLONGANOSIDE J] | 28.1% |  |  |  |  |  |
| C[C@@H]1CC[C@]2(C(=O)O[C@@H]3O[C@H](CO)[C@@H](O)[C@H](O)[C@H]3O)CC[C@]3(C)C(=CC[C@@H]4[C@@]5(C)CC[C@H](O)[C@@](C)(CO)[C@@H]5CC[C@]43C)[C@@H]2[C@]1(C)O [PEDUNCULOSIDE] | 41.5% |  |  |  |  |  |
| CC1(C)CC[C@]2(C(=O)O[C@@H]3O[C@H](CO)[C@@H](O)[C@H](O)[C@H]3O)CC[C@]3(C)C(=CC[C@@H]4[C@@]5(C)CC[C@H](O[C@@H]6OC[C@@H](O)[C@H](O)[C@H]6O)[C@@](C)(CO)[C@@H]5CC[C@]43C)[C@@H]2[C@@H]1O [OBLONGANOSIDE M] | 78.5% | 61.5% | 85.3% | 85 µg/mL (≈ 109 µM) | 32.7% | 5.2% |
| CC1(C)CC[C@]2(C(=O)O[C@@H]3O[C@H](CO)[C@@H](O)[C@H](O)[C@H]3O)CC[C@]3(C)C(=CC[C@@H]4[C@@]5(C)CC[C@H](O[C@@H]6OC[C@@H](O)[C@H](O)[C@H]6O)C(C)(C)[C@@H]5CC[C@]43C)[C@@H]2[C@@H]1O [OBLONGANOSIDE K] | 85.7% | 63.9% | 88.5% | 76 µg/mL (≈ 99.1 µM) | 31.4% | 13.1% |
| CC1(C)CC[C@]2(C(=O)O[C@@H]3O[C@H](CO)[C@@H](O)[C@H](O)[C@H]3O)CC[C@]3(C)C(=CC[C@@H]4[C@@]5(C)CC[C@H](O)C(C)(C)[C@@H]5CC[C@]43C)[C@@H]2[C@@H]1O | 84.5% | 65.7% | 89.2% | 80 µg/mL (≈ 126 µM) | 25.3% | 7.6% |
| C[C@@H]1CC[C@]2(C(=O)O[C@@H]3O[C@H](CO)[C@@H](O)[C@H](O)[C@H]3O)CC[C@]3(C)C(=CC[C@@H]4[C@@]5(C)C[C@@H](O)[C@H](O)[C@@](C)(CO)[C@@H]5CC[C@]43C)[C@@H]2[C@]1(C)O [NIGAICHIGOSIDE F1] | 24.9% |  |  |  |  |  |
